High-throughput results from PubChem BioAssay.
CRFR2-BP antag = CRF-BP/CRF-R2 complex antagonism; actives 0.59% (n = 350,000); AID 588475; inhibition, % at 11.8 µM; HEK293 CRF-R2/CRF-BP, CRF-induced calcium fluorescence;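 active = inhibition of the ligand-induced calcium signal above about 50% at the single tested concentration, limit read from the data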
RTF Ca sens act = increases calcium sensitivity of human cardiac regulated thin filaments; P19429+P45379; IANBD-labeled TnC RTF fluorescence at EC20 calcium; 0% EC20 calcium, 100% full calcium; activation, % at 7.2 µM; actives 0.24% (n = 340,000); AID 493008;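 active = activation above the mean over all tested compounds plus 3 SD, cut at about 30% in these data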;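 also: rise in fluorescence read as greater calcium sensitivity of cardiac thin filaments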
DDE Tn7 FP inh = DD(E)-Tn7 binding inhibition, primary FP screen | AID 720508 | FP displacement of FITC-Tn7 peptide from fibrin DD(E); 0% = median of compound wells per plate | inhibition, % at 8.3 µM | actives 0.13% (n = 370,000) | P02675;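 active = inhibition above the mean of compounds falling within the control limits plus 3 SD of them, cut at about 14% in these data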;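 also: 0% = plate median of compound wells and 100% = 10 µM Aha-Tn7 peptide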
Target sequence (P02675 whole entry, looked up): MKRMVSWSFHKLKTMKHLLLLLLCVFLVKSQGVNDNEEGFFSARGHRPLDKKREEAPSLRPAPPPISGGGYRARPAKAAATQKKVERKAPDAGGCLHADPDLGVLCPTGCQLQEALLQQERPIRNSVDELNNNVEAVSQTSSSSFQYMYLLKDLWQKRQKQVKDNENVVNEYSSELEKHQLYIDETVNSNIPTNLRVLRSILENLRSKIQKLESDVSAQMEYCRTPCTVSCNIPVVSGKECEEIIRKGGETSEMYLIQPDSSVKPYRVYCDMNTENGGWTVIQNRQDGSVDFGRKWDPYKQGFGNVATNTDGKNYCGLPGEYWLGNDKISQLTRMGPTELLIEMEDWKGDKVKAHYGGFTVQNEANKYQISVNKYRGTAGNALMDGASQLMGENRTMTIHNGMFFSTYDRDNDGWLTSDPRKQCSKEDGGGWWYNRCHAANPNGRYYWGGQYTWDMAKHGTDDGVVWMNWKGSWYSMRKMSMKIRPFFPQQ
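Measure: % inhibition scaled between sample-field median and high-control FP; Test system: human fibrin DD(E); Quantity: 2 µM final DD(E) protein; Doses: one dose, 8.3 µM nominal; Schedule: compound with protein 10 min, then 3 h after probe, room temperature; Detection: fluorescence polarization; Medium: Tris buffer with calcium and detergent, pH 7.8.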
CRFBP-R2 agonist = CRF-BP/CRF-R2 complex agonism | HEK293 CRF-R2/CRF-BP, calcium dye fluorescence (FLIPR); percent of saturating CRF peptide response | activation, % at 13.2 µM | actives 0.46% (n = 350,000) | AID 588473;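 active = activation of at least 50%, plus an integration ratio under a set limit after plate pattern correction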;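 also: plate controls were neutral control wells without compound for no effect and CRF at EC100 for full effect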
RTF Ca sens inh = cardiac RTF calcium desensitization. actives 0.12% (n = 340,000). inhibition, % at 7.15 µM. IANBD-labeled cardiac RTF, Ca2+ fluorescence. P19429+P45379;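 active = inhibition above the mean inhibition of all tested compounds plus 3 SD, cut at about 17% in these data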;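 also: assay run at fixed EC70 calcium of 1.6 mM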
Tn6 DDE FP = inhibitors of Tn6 peptide binding to human fibrin DD(E); Fibrin DD(E) TRITC-Tn6 fluorescence polarization displacement; actives 0.21% (n = 370,000); P02675; AID 720509; inhibition, % at 8.3 µM;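 active = inhibition above a per-campaign cutoff: mean of compounds within control limits plus 3 SD, cut at about 15% in these data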;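 also: 0% = median of all compound wells on the plate and 100% = blocking peptide control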
Starred values were filed as active, the others as inactive; i = inactive; x = no result shown. A selection: hits, their analogues and other compounds. The true share with any hit is near 1.4%.

SMILES | CRFR2-BP antag | RTF Ca sens act | DDE Tn7 FP inh | CRFBP-R2 agonist | RTF Ca sens inh | Tn6 DDE FP
Clc1nssc1=Nc1ccc(Br)cc1 | 29.2 | -0.7 | 4.8 | 106.6* | 7.6 | 9.7
CCN(CCNC(=O)[C@H]1C=C(OC)C(=O)C[C@H](c2ccccc2)[C@H]1C)C(C)=O | x | x | 5.9 | x | x | 4.2
O=C(Nc1ccc(O)cc1)c1cccc(Oc2ccc([N+](=O)[O-])cc2)c1 | 57.1* | -3.3 | -8.3 | 0.2 | 4.5 | 8.2
COc1ccc(C2CC(c3cccs3)=NN2c2ccc(C=O)cc2)cc1 (stereo not given) | -126.7 | x | -16.6 | 108.9* | x | 9.9
COc1cccc(N2CCN(CC(=O)NCc3ccccc3C)CC2)c1 | x | x | -1.0 | x | x | 2.1
Cc1nc(-c2cc(C#N)c(=O)[nH]c2C)cs1 | -1.5 | 6.1 | 3.8 | 0.7 | -4.0 | 6.2
CC(=O)Nc1ccc(CN(C)c2c(C)nc3ccc(C(=O)N4CCN(c5ccccc5)CC4)cn23)cc1 | x | x | 3.3 | x | x | -1.1
COC(=O)[C@H]1C[C@@]2(n3ccc4ccccc43)c3ccccc3N(S(=O)(=O)c3ccccc3)[C@H]2N1C(=O)CNC1CCCCC1 | x | x | -2.6 | x | x | -9.8
COc1cccc(/C=N/N2C(=O)CSC2=S)c1O | 12.3 | -3.0 | 0.7 | 0.3 | -2.9 | -5.0
COc1ccc(N(CC(=O)NCCSc2ccccn2)S(=O)(=O)c2ccc(C)cc2)cc1OC | 55.2* | -3.3 | -1.0 | -0.8 | 1.6 | 0.5
Fc1cccc(Cl)c1-c1nnc2ccc(C(F)(F)F)cn12 | 15.2 | 9.1 | 5.5 | 50.1* | 2.0 | 0.6
CCCCCCCC1CC(CSC(=N)N)OC1=O (stereo not given) | -23.5 | -2.4 | 3.5 | -2.0 | -1.1 | 12.7
Nc1nn2c(C(F)(F)F)cc(=O)[nH]c2c1N=Nc1cccc(F)c1 | 87.0* | 1.2 | x | -7.4 | 8.2 | x
CCOc1ccc(-n2c(SCC(=O)Nc3ccccc3-c3ccccc3)nnc2-c2ccncc2)cc1 | x | x | 4.8 | x | x | -2.3
CC1(C)CC[C@]2(C(=O)n3ccnc3)CC[C@]3(C)[C@H](C(=O)C=C4[C@@]5(C)C=C(C#N)C(=O)C(C)(C)[C@@H]5CC[C@]43C)[C@@H]2C1 | -97.5 | -2.5 | -2.0 | 121.5* | 9.2 | -1.0
O=C(NCc1cccc(C(F)(F)F)c1)c1cccc2c1C(=O)c1ccc(N3CCC(Cc4ccccc4)CC3)cc1S2(=O)=O | -49.4 | 95.0* | x | 66.8* | -193.5 | x
Nc1nnc(SCc2ccc(F)cc2Cl)s1 | 58.3* | 9.7 | x | -6.8 | -6.2 | x
COc1cc(C=Nc2c(C)cc(C)cc2C)ccc1OC(C)=O | 50.7* | 2.8 | -1.7 | -1.3 | -13.2 | 3.6
O=S(=O)(Nc1cc(Cl)ccc1-n1cncn1)c1ccccc1Cl | 106.0* | 2.4 | 1.6 | -0.2 | 1.1 | 3.8
O=C(O)c1cccc(-c2ccc(/C=N/Nc3ccc([N+](=O)[O-])cc3)o2)c1 | -139.8 | 16.1 | -186.6 | 165.8* | -43.0 | -54.5
CCCNC(=O)C[C@H]1CC[C@H]2[C@@H](COc3ccc(NC(=O)c4cncs4)cc3C(=O)N2C)O1 | x | x | 4.8 | x | x | -7.5
Cc1ccc(NC(=O)OC2CCC23CCCCC3)cc1 (stereo not given) | x | x | -0.6 | x | x | 3.7
O=C(Nc1ccccc1C(=O)N1CCOCC1)c1ccco1 | 35.2 | -4.8 | 5.8 | -2.5 | -7.5 | 1.5
CCOC(=O)c1sc(NC(=O)CSc2nccc(C)n2)c(C#N)c1C | 3.7 | -0.2 | 1.9 | 0.7 | -6.5 | 3.7
Cc1nn(C)c(Cl)c1NC(=O)OCc1ccc(Cl)cc1Cl | 51.8* | -11.1 | 6.4 | -0.4 | -6.5 | 2.1
SMILES | CRFR2-BP antag | RTF Ca sens act | DDE Tn7 FP inh | CRFBP-R2 agonist | RTF Ca sens inh | Tn6 DDE FP
CN(CC(=O)Nc1ccc(Cl)c(C(F)(F)F)c1)S(=O)(=O)c1cnc[nH]1 | 8.3 | x | 2.5 | 0.4 | x | 4.0
Cc1cc(C)nc(SCC(=O)NC(=O)c2ccccc2O)n1 | -11.2 | 38.8* | 1.2 | 0.4 | -6.3 | 8.2
Cc1nnc2n(Cc3ccccc3)c(=O)c3c4c(sc3n12)COC(C)(C)C4 | 87.2* | -4.7 | 4.6 | -2.2 | -5.2 | 1.3
Cc1ccc(N(C)c2nc(N)nc(N)c2N=O)cc1 | x | x | -8.2 | x | x | 57.5*
CC(C)N(CCn1c(=S)[nH]c2ccccc2c1=O)C(C)C | 5.5 | 4.3 | -9.2 | 50.3* | -18.2 | 2.3
COc1ccc(Cn2c(=O)sc3ccccc3c2=O)cc1 | -17.0 | -0.1 | 6.7 | 1.6 | -9.7 | 3.8
CC(=O)NNC(=S)NC(=O)C(c1ccccc1)c1ccccc1 | -23.6 | -4.3 | -4.5 | 18.8 | -5.0 | 3.8
O=S1(=O)c2ccc(N3CCCC3)cc2Oc2ccccc2CN1Cc1cn(Cc2ccccc2C(F)(F)F)nn1 | x | x | 5.5 | x | x | -2.9
Cn1c2c(c(=O)n(C)c1=O)C(C(F)(F)F)(C(F)(F)F)N=C(c1ccc(Cl)cc1)N2 | 29.9 | -2.2 | x | 83.1* | -2.7 | x
COc1ccc(OC)c(NC(=O)c2ccccc2NS(=O)(=O)c2cccc3cccnc23)c1 | 73.6* | -5.3 | -3.8 | 0.3 | -1.1 | 1.1
OC(c1ccc(F)c(F)c1)c1nc(-c2cccc(F)c2)cs1 (stereo not given) | x | x | 1.1 | x | x | 13.0
CN(C)c1cccc(-c2csc(N3CCC(C(N)=O)CC3)n2)c1 | -9.3 | -3.9 | 3.0 | 0.8 | -4.8 | 1.4
COC(=O)[C@]12CCCCC=C1N(Cc1ccco1)C(=O)[C@H](CC(=O)NCc1cccc3ccccc13)C2 | x | x | -1.8 | x | x | -11.8
COC(=O)[C@]1(CNC(=O)Nc2ccc(C)c(Cl)c2)CC(=O)N(C)[C@@H]1c1ccccc1 | x | x | -1.0 | x | x | -5.2
CC(C)(C)S(=O)(=O)/C(C#N)=N/Nc1ccc(Cl)cc1 | 65.0* | 1.8 | -4.3 | 47.0 | -4.7 | 7.9
CCOc1ccc(S(=O)(=O)Nc2cccnc2)cc1 | 52.9* | -1.2 | -1.6 | -1.4 | -6.0 | -1.1
CCCC(=O)Nc1c(C(=O)OCC)[nH]c2ccccc12 | 3.8 | -1.5 | 8.2 | 1.6 | -6.1 | 2.0
COc1cccc(C2C=C(c3ccc(Br)s3)Nc3ncnn32)c1OC (stereo not given) | -89.1 | 37.1* | x | 106.1* | -38.6 | x
COc1cccc(CNC2CCCC2)c1 | 0.6 | -1.7 | x | -2.0 | -5.4 | x
CCC1CCCCN1C(=O)COC(=O)COc1ccc(Br)cc1 (stereo not given) | 33.4 | 1.0 | -6.1 | 92.8* | 0.2 | -7.6
